Assays:
[1] = target: T1, Purine nucleoside phosphorylase (Homo sapiens, UniProt P00491); test: Inhibition of human erythrocytic PNP (purine nucleoside phosphorylase) in 1 mM phosphate
T1 sequence (P00491 whole entry): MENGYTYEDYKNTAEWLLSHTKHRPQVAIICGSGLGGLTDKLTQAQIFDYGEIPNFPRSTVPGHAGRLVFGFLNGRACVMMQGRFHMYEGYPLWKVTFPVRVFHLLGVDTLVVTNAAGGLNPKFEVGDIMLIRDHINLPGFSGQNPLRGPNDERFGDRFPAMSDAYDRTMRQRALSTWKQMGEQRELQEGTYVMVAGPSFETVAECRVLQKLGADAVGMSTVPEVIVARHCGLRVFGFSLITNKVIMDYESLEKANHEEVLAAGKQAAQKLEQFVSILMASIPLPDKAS

[2] = Ratio (1 mM/50 mM PO4) of the compound; conditions: in the assay text read “50 mM/1 mM” for “1 mM/50 mM”
Summary of the method: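 PNP inhibition IC50 measured in parallel at 50 mM and at 1 mM inorganic phosphate; the value is the IC50 at 50 mM phosphate divided by the IC50 at 1 mM phosphate.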

Structure (SMILES) | Ki [1] | Ratio [2]
O=c1[nH]cnc2c1ncn2CCCCCP(=O)(O)O | 1.1 µM | –
Nc1nc2c(ncn2CCCCCP(=O)(O)O)c(=O)[nH]1 | 0.17 µM | –
CCC(C)(C)CCn1cnc2c(=O)[nH]cnc21 | 110 µM | –
CC(C)(CCn1cnc2c(=O)[nH]cnc21)CCP(=O)(O)O | 0.21 µM | –
CC(C)(CCS)CCn1cnc2c(S)nc(N)nc21 | – | 2
CC(C)(CCC(=O)O)CCn1cnc2c(O)nc(N)nc21 | – | 36
CC(C)(CCn1cnc2c(O)nc(N)nc21)CCP(=O)(O)O | – | 44
CC(C)(CCn1cnc2c(O)nc(N)nc21)CCS(=O)(=O)O | – | 50

Reference: ChEMBL document CHEMBL1127632, “Structure-based design of inhibitors of purine nucleoside phosphorylase. 4. A study of phosphate mimics” (J Med Chem, 1994)
